Series [1] has as its system A549. Kind of series: Cytotoxicity against human A549 cells after 48 hrs by MTT assay. Conditions: A549, 48 h. Type of series: functional, cell-based. For orientation: Tetrazolium assays rely on reduction of a dye to a coloured formazan, in cell work by metabolically active cells.
Series [2] can be described thus: Hemolytic activity against New Zealand rabbit erythrocytes measured after 60 mins. Type of series: ADME, cell-based, Oryctolagus cuniculus, Erythrocyte. Conditions: read-out: HD50. In short, it runs like this:
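Nonheparinized rabbit blood; erythrocytes washed three times in PBS pH 7.4, 10% suspension; compounds from 10 mM DMSO stock diluted in PBS to 5-500 μM; 100 μL suspension plus 1 mL sample, 37 °C 60 min with periodic stirring; centrifuged, supernatant A540; distilled water = 100% hemolysis, PBS blank subtracted; triplicate; HD50 = concentration giving 50% maximal hemolysis.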

The subject of series [3] is A549. The experiment in a line: Cytotoxicity against human A549 cells after 72 hrs by sulforhodamine B assay. It counts as functional, cell-based. Conditions: for IC50: A549, 72 h. A general note: The SRB assay estimates cell density from bound dye.
The test system of series [4] is MDA-MB-231. The experiment in a line: Cytotoxicity against human MDA-MB-231 cells after 72 hrs by sulforhodamine B assay. Type of series: functional, cell-based. Conditions: for IC50: MDA-MB-231, 72 h.
Series [5] concerns KB. Kind of series: Cytotoxicity against human KB cells after 72 hrs by sulforhodamine B assay. It counts as functional, cell-based.
Series [6] can be described thus: (§1) Cytotoxicity against human KBVIN cells after 72 hrs by sulforhodamine B assay. It counts as functional, cell-based.
In series [7] the test system is MCF7. Kind of series: Cytotoxicity against human MCF7 cells after 72 hrs by sulforhodamine B assay. Type of series: functional, cell-based. As to conditions: for IC50: MCF7, 72 h.
The species entered for series [8] is Homo sapiens. The description is as §1. It counts as functional, cell-based.
Series [9] concerns A549. Kind of series: Cell cycle arrest in human A549 cells assessed as accumulation at G1-phase at 2 uM after 24 hrs by propidium iodide staining based flow cytometric analysis (reference value: 46.6%). It counts as functional. (In general: Flow cytometry measures light scatter and fluorescence of single cells or particles in a stream.)
The test system of series [10] is A549. Kind of series: Cell cycle arrest in human A549 cells assessed as accumulation at G1-phase at 4 uM after 24 hrs by propidium iodide staining based flow cytometric analysis (reference value: 46.6%). Type of series: functional.
For series [11], the system named is A549. The experiment in a line: Cell cycle arrest in human A549 cells assessed as accumulation at G1-phase at 8 uM after 24 hrs by propidium iodide staining based flow cytometric analysis (reference value: 46.6%). It counts as functional.
Series [12] has as its system A549. The experiment in a line: Induction of apoptosis in human A549 cells assessed as early apoptotic cells at 2 uM after 24 hrs by Annexin-V-FITC/propidium iodide staining based flow cytometric method (reference value: 1.43%). It counts as functional.
For series [13], the system named is A549. The experiment in a line: Induction of apoptosis in human A549 cells assessed as early apoptotic cells at 4 uM after 24 hrs by Annexin-V-FITC/propidium iodide staining based flow cytometric method (reference value: 1.43%). Type of series: functional.
Series [14] concerns A549. Kind of series: Induction of apoptosis in human A549 cells assessed as early apoptotic cells at 8 uM after 24 hrs by Annexin-V-FITC/propidium iodide staining based flow cytometric method (reference value: 1.43%). It counts as functional.
Series [15] concerns A549. Kind of series: Induction of apoptosis in human A549 cells assessed as late apoptotic cells at 2 uM after 24 hrs by Annexin-V-FITC/propidium iodide staining based flow cytometric method (reference value: 2.97%). It counts as functional.
Series [16] concerns A549. Kind of series: Induction of apoptosis in human A549 cells assessed as late apoptotic cells at 4 uM after 24 hrs by Annexin-V-FITC/propidium iodide staining based flow cytometric method (reference value: 2.97%). Type of series: functional.
The test system of series [17] is A549. Kind of series: Induction of apoptosis in human A549 cells assessed as late apoptotic cells at 8 uM after 24 hrs by Annexin-V-FITC/propidium iodide staining based flow cytometric method (reference value: 2.97%). Type of series: functional.
Series [18] concerns A549. The experiment in a line: Induction of apoptosis in human A549 cells assessed as increase in cleaved PARP level at 2 to 8 uM by Western blot analysis. Type of series: functional, cell-based. In short, it runs like this: (§2)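 A549 cells exposed 24 h; lysed in Tris-Cl pH 6.8/4% SDS/glycerol/β-mercaptoethanol/PMSF/aprotinin buffer, cleared 12000g 15 min 4 °C, protein by BCA; 10-15% SDS-PAGE, PVDF transfer, primary antibodies overnight 4 °C, HRP secondaries, ECL detection; Lam A as loading control.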

The subject of series [19] is A549. Kind of series: Induction of apoptosis in human A549 cells assessed as reduction in procaspase-3 level at 2 to 8 uM by Western blot analysis. It counts as functional, cell-based. Summed up: as §2
Series [20] has as its system A549. Kind of series: Induction of apoptosis in human A549 cells assessed as reduction in procaspase-9 level at 2 to 8 uM by Western blot analysis. Type of series: functional, cell-based. In short, it runs like this:
as §2

The test system of series [21] is A549. Kind of series: Induction of apoptosis in human A549 cells assessed as reduction in procaspase-8 level at 2 to 8 uM by Western blot analysis. It counts as functional, cell-based. Summed up: as §2

Results on 15 compounds are retold here after ChEMBL document CHEMBL4138167, “Cytotoxicity, Hemolytic Toxicity, and Mechanism of Action of Pulsatilla Saponin D and Its Synthetic Derivatives” (J Nat Prod, 2018).

Molecules are shown by their SMILES. Calls of active or inactive are those of the source. No cut-off for these calls is given here.

In general, IC50 refers to the point on the concentration scale where inhibition reaches its midpoint. A higher IC50 goes with weaker potency.

As for `C[C@@H]1O[C@@H](O[C@H]2[C@H](O[C@H]3CC[C@@]4(C)[C@@H](CC[C@]5(C)[C@@H]4C(=O)C=C4[C@@H]6CC(C)(C)CC[C@]6(C(=O)O)CC[C@]45C)[C@]3(C)CO)OC[C@H](O[C@@H]3O[C@H](CO)[C@@H](O)[C@H](O)[C@H]3O)[C@@H]2O)[C@H](O)[C@H](O)[C@H]1O`, in [1], the IC50 was over 10 µM. Also, in [2], the HC50 at 1 h was determined as 239 µM.
Take `CC(=O)OC[C@@]1(C)[C@@H]2CC[C@]3(C)[C@H](CC=C4[C@@H]5CC(C)(C)CC[C@]5(C(=O)O)CC[C@]43C)[C@@]2(C)CC[C@@H]1OC(C)=O`: the IC50 in series [3] was 6.2 µM; in [4] it was over 10 µM; in series [5], 7.4 µM; in series [6], 8.5 µM; in series [7] it was over 10 µM.
As for `CC1(C)CC[C@]2(C(=O)NCC(=O)O)CC[C@]3(C)C(=CC[C@@H]4[C@@]5(C)CC[C@H](O)[C@@](C)(CO)[C@@H]5CC[C@]43C)[C@@H]2C1`, the IC50 in series [3], in [4], in series [5], in series [6] and in series [7] was over 10 µM each time.
For `CCOC(=O)CCCCCNC(=O)[C@]12CCC(C)(C)C[C@H]1C1=CC[C@@H]3[C@@]4(C)CC[C@H](OC(C)=O)[C@@](C)(COC(C)=O)[C@@H]4CC[C@@]3(C)[C@]1(C)CC2`, the IC50 is 5.1 µM in series [3], 6.9 µM in [5], over 10 µM in [6] and over 10 µM in series [7].
As to `CC1(C)CC[C@]2(C(=O)NCCCCCC(=O)O)CC[C@]3(C)C(=CC[C@@H]4[C@@]5(C)CC[C@H](O)[C@@](C)(CO)[C@@H]5CC[C@]43C)[C@@H]2C1`, the IC50 in series [3], in series [4], in series [5], in [6] and in [7] was over 10 µM each time.
For the compound `CC1(C)CC[C@]2(C(=O)O)CC[C@]3(C)C(=CC[C@@H]4[C@@]5(C)CC[C@H](O)[C@@](C)(CO)[C@@H]5CC[C@]43C)[C@@H]2C1` [HEDERAGENIN], the half-inhibitory concentration (IC50) in series [3], in series [4], in series [5], in [6] and in [7] was over 10 µM throughout.
Regarding `C[C@@H]1O[C@@H](O[C@H]2[C@H](O[C@H]3CC[C@@]4(C)[C@@H](CC[C@]5(C)[C@@H]4C[C@H](O)[C@]46OC(=O)[C@@]7(CCC(C)(C)C[C@H]74)CC[C@]65C)[C@]3(C)CO)OC[C@H](O[C@@H]3O[C@H](CO)[C@@H](O)[C@H](O)[C@H]3O)[C@@H]2O)[C@H](O)[C@H](O)[C@H]1O`, in [1], the IC50 was over 10 µM. Further, the HC50 at 1 h in series [2] amounted to 308 µM.
For `C[C@@H]1O[C@@H](O[C@H]2[C@H](O[C@H]3CC[C@@]4(C)[C@@H](CC[C@]5(C)[C@@H]4C(=O)C=C4[C@@H]6CC(C)(C)CC[C@]6(C(=O)NCC(=O)O)CC[C@]45C)[C@]3(C)CO)OC[C@H](O[C@@H]3O[C@H](CO)[C@@H](O)[C@H](O)[C@H]3O)[C@@H]2O)[C@H](O)[C@H](O)[C@H]1O`, in series [1], the IC50 is over 10 µM.
For the compound `CC1(C)CC[C@]2(C(=O)NCCCC(=O)O)CC[C@]3(C)C(=CC[C@@H]4[C@@]5(C)CC[C@H](O)[C@@](C)(CO)[C@@H]5CC[C@]43C)[C@@H]2C1`, the IC50 in series [3], in series [4], in series [5], in [6] and in series [7] was over 10 µM each time.
As for `CCOC(=O)CCCNC(=O)[C@]12CCC(C)(C)C[C@H]1C1=CC[C@@H]3[C@@]4(C)CC[C@H](OC(C)=O)[C@@](C)(COC(C)=O)[C@@H]4CC[C@@]3(C)[C@]1(C)CC2`, the Activity entry was “Dose-dependent effect” in [3]; “Dose-dependent effect” in series [4]; “Dose-dependent effect” in [5]; “Dose-dependent effect” in series [8]; “Dose-dependent effect” in series [7]; 53.4% in [9]. For the same compound, the Activity in [10] worked out at 61.1%; in [11], 68.4%; in [12] it was 14.8%; in series [13], 26.5%; in series [14], 30.3%; in series [15] it was 3.8%. The Activity turned out to be 4.4% in series [16] and 4.87% in [17]. Also, the IC50 is 2.8 µM in [3], 3.6 µM in series [5], 5.1 µM in [6] and 8.6 µM in [7]. Also, the HC50 at 1 h in series [2] is over 500 µM. Further, the outcome in [18], in series [19], in [20] and in [21] was Active.
Take `CC(=O)O[C@H]1C(=O)[C@@]2(C)[C@H]([C@H](OC(=O)c3ccccc3)[C@]3(O)C[C@H](OC(=O)[C@H](O)[C@@H](NC(=O)c4ccccc4)c4ccccc4)C(C)=C1C3(C)C)[C@]1(OC(C)=O)CO[C@@H]1C[C@@H]2O` [PACLITAXEL]: half-maximal inhibition in series [6] (IC50) was put at 1.86 µM.
As for `CCOC(=O)CNC(=O)[C@]12CCC(C)(C)C[C@H]1C1=CC[C@@H]3[C@@]4(C)CC[C@H](OC(C)=O)[C@@](C)(COC(C)=O)[C@@H]4CC[C@@]3(C)[C@]1(C)CC2`, the IC50 in series [3] came out at 4.6 µM; in [4], 5.5 µM; in series [5] it was 4.2 µM; in series [6], 4.9 µM; in series [7] it was 7.7 µM.
Turning to `C[C@@H]1O[C@@H](O[C@H]2[C@H](O[C@H]3CC[C@@]4(C)[C@@H](CC[C@]5(C)[C@@H]4CC(=O)[C@]46OC(=O)[C@@]7(CCC(C)(C)C[C@H]74)CC[C@@]56C)[C@]3(C)CO)OC[C@H](O[C@@H]3O[C@H](CO)[C@@H](O)[C@H](O)[C@H]3O)[C@@H]2O)[C@H](O)[C@H](O)[C@H]1O`, in series [1], the IC50 was over 10 µM. Further, the HC50 at 1 h in series [2] was found to be 290 µM.
Compound `C[C@@H]1O[C@@H](O[C@H]2[C@H](O[C@H]3CC[C@@]4(C)[C@@H](CC[C@]5(C)[C@@H]4CC=C4[C@@H]6CC(C)(C)CC[C@]6(C(=O)O)CC[C@]45C)[C@]3(C)CO)OC[C@H](O[C@@H]3O[C@H](CO)[C@@H](O)[C@H](O)[C@H]3O)[C@@H]2O)[C@H](O)[C@H](O)[C@H]1O` [HEDERACOLCHISIDE A] had an IC50 in series [1] of 6 µM.
Compound `C[C@@H]1O[C@@H](O[C@H]2[C@H](O[C@H]3CC[C@@]4(C)[C@@H](CC[C@]5(C)[C@@H]4CC(=O)[C@@H]4[C@@H]6CC(C)(C)CC[C@]6(C(=O)O)CC[C@]45C)[C@]3(C)CO)OC[C@H](O[C@@H]3O[C@H](CO)[C@@H](O)[C@H](O)[C@H]3O)[C@@H]2O)[C@H](O)[C@H](O)[C@H]1O` came in with an IC50 in [1] of over 10 µM. Also, the HC50 at 1 h in series [2] is 73.1 µM.
